Measured values: publication PMC8892239 (EFSA Journal, 2022)
Blank lines part the entries; values can stand above or below the molecule they belong to.

Experiments:
[1] = ref Regulation (EC) No 1272/2008; cited from earlier work
[2] = Residues of EQ and metabolites/TPs in piglet tissues; assay type: in vivo; details: piglets
[3] = Residues of EQ and metabolites/TPs in cattle tissues; assay type: in vivo
[4] = system: bone marrow; assay: In vivo micronucleus assay; design: species or system rat; details: 20 mg/kg bw once by oral gavage
Procedure, shortened: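 Female rats were dosed twice by oral gavage, 24 h apart, with vehicle or 87.5, 175 or 350 mg/kg bw. Cyclophosphamide 20 mg/kg bw was given once by gavage as positive control. Five groups of five animals. Micronuclei and the PCE/NCE ratio were scored.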

Structure (SMILES): CCOc1ccc(N)cc1 [p‐phenetidine]
- germ cell mutagenicity classification [1]: Muta. 2

- residue in muscle ([2]; control feed (0 mg EQ/kg), 42 days, mean ± SD, LOQs as above): ˂ LOQ
- residue in muscle ([2]; feed with 50 mg EQ/kg for 42 days, LOQs 1.5 to 2 µg EQ, EQDM, metabolite A/kg, 0.5 µg EQI/kg): ˂ LOQ
- concentration at 42 days ([3]; Holstein, bovine, liver, oral, 50 mg EQ/kg complete feed): 121 ng/g
- residue in muscle, highest value ([3]; cattle, control (0 mg EQ/kg feed), 42 days, LOQs as above): ˂ LOQ
Structure (SMILES): CCOC1=CC(=O)C2=NC(C)(C)C=C(C)C2=C1 [Metabolite A, 6‐ethoxy‐2,2,4‐trimethyl‐quinolin‐8‐one]

Structure (SMILES): O=P1(N(CCCl)CCCl)NCCCO1 (stereo not drawn) [Cyclophosphamide, cyclophosphamide]
- number of micronuclei (positive control) [4]: statistically significant increase
